Most compounds without a hit are left out; they make up all but 4.2% or so of the library.
GalR3 antagonist = antagonists of human GalR3; O60755; inhibition, % at 3 µM; 0.44% of 360,000 active; HEK293 GalR3-CNG cAMP membrane potential fluorescence; galR3 body fused to GalR1 C-terminus; AID 651719;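 active = inhibition above the screen-wide average plus 3 SD, cut at about 13% in these data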;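 also: forskolin and galanin both at EC90 stimulate the cells; cAMP rise reported by CNG channel membrane potential dye signal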
TAAR1 antag = human TAAR1 antagonism. 1.5% of 360,000 active. inhibition, % at 3 µM. CHO RD-HGA16 TAAR1, Fluo-8 calcium fluorescence, antagonist;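 active = inhibition above a per-plate cutoff, the mean inhibition of test compounds on that plate plus 3 SD, cut at about 49% in these data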
Target sequence (Q96RJ0 whole entry, looked up): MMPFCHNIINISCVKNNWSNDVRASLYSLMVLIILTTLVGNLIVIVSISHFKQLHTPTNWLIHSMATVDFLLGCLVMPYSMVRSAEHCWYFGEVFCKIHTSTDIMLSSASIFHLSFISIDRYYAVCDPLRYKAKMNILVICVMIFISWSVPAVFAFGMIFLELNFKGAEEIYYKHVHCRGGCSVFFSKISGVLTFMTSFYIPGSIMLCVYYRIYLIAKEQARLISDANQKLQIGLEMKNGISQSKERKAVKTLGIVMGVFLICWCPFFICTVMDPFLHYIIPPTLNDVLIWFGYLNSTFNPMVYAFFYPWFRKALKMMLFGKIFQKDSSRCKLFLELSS
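Test system: RD-HGA16 CHO cells with stable hTAAR1 and Gα16 / Probe or stimulus: EC80 β-phenethylamine stimulus / Times: seeding 17-24 h prior, 75-min 37 °C, 30-min RT dye loading / Detection: Fluo-8 calcium-sensitive fluorescence / Read-out basis: % inhibition scaled between DMSO and EC80 PEA controls / Repeats: singlicate, one well per test compound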
CHO parental Ca = counter-screen: ATP calcium response change in parental CHO cells; 0.63% of 330,000 active; parental CHO-K1, ATP-induced calcium, Fluo-8 fluorescence; inhibition, % at 5.6 µM;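 active = inhibition above that plate's mean sample inhibition plus 3 SD, cut at about 26% in these data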
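Test system: parental CHO cells; detection: calcium-sensitive Fluo-8 fluorescence; evaluation: percent inhibition of calcium signal; also added: ATP as calcium-mobilizing challenge; repeats: one well per compound; control set: ATP-challenged DMSO wells low, unchallenged DMSO wells high; compound: single nominal dose of 5.6 µM per compound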
OX1R antag-1 = blocks the human orexin 1 receptor | inhibition, % at 5 µM | AID 434989 | CHO/OX1R cells, Fluo-8 calcium fluorescence, orexin A | 0.43% of 330,000 active | O43613;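 active = inhibition above its plate's threshold, mean inhibition of all tested compounds on the plate plus 3 SD, cut at about 37% in these data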
Target sequence (O43613 whole entry, looked up): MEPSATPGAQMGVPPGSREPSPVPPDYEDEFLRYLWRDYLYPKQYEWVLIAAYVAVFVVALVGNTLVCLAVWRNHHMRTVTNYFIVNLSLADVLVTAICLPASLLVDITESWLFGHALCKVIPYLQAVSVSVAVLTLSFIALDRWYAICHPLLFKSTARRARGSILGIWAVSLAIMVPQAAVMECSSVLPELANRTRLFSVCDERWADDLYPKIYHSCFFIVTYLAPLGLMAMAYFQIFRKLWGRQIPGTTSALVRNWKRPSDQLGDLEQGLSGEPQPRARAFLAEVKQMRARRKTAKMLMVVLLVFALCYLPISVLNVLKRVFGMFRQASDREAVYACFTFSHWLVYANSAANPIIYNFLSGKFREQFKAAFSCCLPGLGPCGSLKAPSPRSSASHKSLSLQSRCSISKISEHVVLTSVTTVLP
TAAR1 ag = human TAAR1 agonism; Q96RJ0; CHO RD-HGA16 TAAR1, Fluo-8 calcium fluorescence; vehicle wells 0%, saturating PEA agonist 100%; activation, % at 3 µM; 0.99% of 360,000 active; AID 624467;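 active = activation above the mean activation of all test compounds in the run plus 3 SD, cut at about 38% in these data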
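test system = CHO RD-HGA16 cells carrying human TAAR1 plus Gα16 | schedule = 17-24 h seeding, 75 min 37 °C dye, 30 min RT | compound dosing = 3 µM single concentration | control set = DMSO and PEA EC100 | replicates = n 1 | signal = Fluo-8 fluorescence, 5 s baseline then 140 s kinetic read | measure = percent activation vs PEA EC100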
OX1R antag-2 = antagonists of human orexin 1 receptor (OX1R); O43613; OX1R-expressing cells, FRET antagonist read-out; inhibition, % at 6.6 µM; 1.8% of 330,000 active; AID 485270; in the data active = inhibition mostly above about 38%, no sharp cut-off; inactive = mostly below about 40%
OX1R Ca confirm = OX1R (human) antagonism, confirmed | CHO/OX1R cells, orexin A calcium Fluo-8 fluorescence | inhibition, % at 5 µM | shares compounds with OX1R antag-1 | 38% of 1,100 active; in the data active = inhibition above about 29%
CHO Ca triplic = counter-screen: parental CHO calcium response change, triplicate; AID 492965; parental CHO-K1, ATP-induced calcium, Fluo-8 fluorescence; shares compounds with OX1R antag-1; inhibition, % at 5.6 µM; 9.3% of 1,100 active;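 active = inhibition above a per-plate limit, the mean inhibition of that plate's test compounds plus 3 SD, cut at about 25% in these data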
OX1R HTRF confirm = OX1R (human) antagonism, HTRF confirmed; shares compounds with OX1R antag-2; OX1R-expressing cells, HTRF antagonist assay; inhibition, % at 6.6 µM; 49% of 1,800 active; in the data active = inhibition above about 55%;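 also: CHO cells expressing OX1R stimulated with orexin A at about EC80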
CHO-K1 HTRF = signal in parental CHO-K1 cells, OX1R antagonist counter-screen | AID 493232 | HTRF counterscreen | inhibition, % at 6.6 µM | 48% of 1,800 active | shares compounds with OX1R antag-2; in the data active = inhibition above about 17%
Of the large screens only hits and unclear results are named; the others gave an inactive call (follow-up assays come after a bar, where shown).

COc1ccc(C(=O)Nc2ccc(Cl)c(S(=O)(=O)Nc3ccccc3OC)c2)cc1	none | OX1R Ca confirm inactive | CHO Ca triplic inactive
Fc1cccc(C[n+]2csc3ccccc32)c1	none
CCOc1ccc2nc(SCCNS(=O)(=O)c3ccccc3)sc2c1	TAAR1 antag 60, OX1R antag-1 50 | OX1R Ca confirm inactive | CHO Ca triplic inactive
CCCCC(=O)N1CCCC(C)C1 (configuration not stated)	none
S=C(NCc1cccnc1)Nc1cccc2ccccc12	none | OX1R Ca confirm inactive | CHO Ca triplic inactive
N#Cc1ccccc1NC(=O)C(=O)NCC1CCCN1S(=O)(=O)c1cccs1 (configuration not stated)	none | OX1R Ca confirm inactive | CHO Ca triplic inactive
CCOC(=O)c1ccc(N=C2SC(C(=O)Nc3ccc(C(=O)O)cc3)CC(=O)N2Cc2cccs2)cc1 (configuration not stated)	none | OX1R Ca confirm inactive | CHO Ca triplic inactive
N#Cc1c(NC(=O)CSc2nc(N)cc(=O)[nH]2)sc2c1CCCC2	none | OX1R Ca confirm inactive | CHO Ca triplic inactive
CC(C)OC(=O)NCCOC(=O)Nc1ccc(Cl)cc1	none | OX1R Ca confirm inactive | CHO Ca triplic inactive
CCN(c1ccccc1)S(=O)(=O)c1cc(C(=O)Nc2ccc(F)c(F)c2)ccc1F	TAAR1 antag 56 | OX1R Ca confirm 38 | CHO Ca triplic inactive
O=C(CCNC(=O)c1ccc(Br)o1)NC1CCCC1	none | OX1R Ca confirm inactive | CHO Ca triplic inactive
CC(C)c1ccc(NC(=O)CSc2nc3ccccc3nc2N2CCCC2)cc1	none (no result: GalR3 antagonist)
Cc1ccccc1SCC(=O)OCC(=O)Nc1ccc(N(C)C)cc1	none
CCOC(=O)c1ccccc1N=Cc1c(O)c2ccccc2oc1=O	none
O=S(=O)(c1ccc(N2CCN(Cc3ccccc3)CC2)nc1)N1CCCC1	none
COc1cn(-c2ccccc2)nc1C(=O)Nc1ccc(C)cc1Cl	none | OX1R Ca confirm inactive | CHO Ca triplic inactive
COc1ccc(Cl)cc1C(=O)OCC(=O)NCCNC(=O)COC(=O)c1cc(Cl)ccc1OC	OX1R antag-2 59 | OX1R Ca confirm inactive | CHO Ca triplic 42 | OX1R HTRF confirm 71 | CHO-K1 HTRF inactive
N/C(=N\OC(=O)CSc1ccccc1)c1cccc([N+](=O)[O-])c1	none
Cc1ccc(-n2nnnc2SCn2nnc3ccccc3c2=O)c(C)c1	OX1R antag-1 42 | OX1R Ca confirm inactive | CHO Ca triplic inactive
Nn1cnnc1N/N=C/c1cccc(Cl)c1Cl	none (no result: CHO parental Ca, OX1R antag-1, OX1R antag-2)
COc1ccccc1CNS(=O)(=O)c1cc(C(=O)NCC2CCCO2)c(Cl)cc1Cl (configuration not stated)	none
Cc1cc(-c2nnc3n2N=C(c2ccc(-c4ccccc4)cc2)CS3)n[nH]1	OX1R antag-1 57, TAAR1 ag 45 | OX1R Ca confirm inactive | CHO Ca triplic inactive
O=C1C2CCCCN2C(=O)N1CCN1CCN(c2ccc([N+](=O)[O-])cc2)CC1 (configuration not stated)	none
Cc1ccc(C)c(CNc2ccc(S(=O)(=O)N3CCCCC3)cc2)c1	OX1R antag-1 44 | OX1R Ca confirm inactive | CHO Ca triplic 53
COc1ccccc1C(=O)NCCC(=O)NCC(c1ccco1)N1CCCC1 (configuration not stated)	none
COc1ccc(CCNc2cc(=O)[nH]c(N)n2)cc1	OX1R antag-1 76, OX1R antag-2 86 (no result: GalR3 antagonist, TAAR1 antag, TAAR1 ag) | OX1R Ca confirm inactive | CHO Ca triplic inactive | OX1R HTRF confirm 55 | CHO-K1 HTRF inactive
CS(=O)(=O)c1ncc(Cl)c(C(=O)Nc2ccc(N3CCOCC3)cc2)n1	none (no result: GalR3 antagonist, TAAR1 antag, TAAR1 ag)
O=C(Oc1ccc(Cl)c2cccnc12)N1CCCCC1	OX1R antag-1 90 | OX1R Ca confirm inactive | CHO Ca triplic inactive
Cc1nc2c(-c3ccc(Cl)cc3)cnn2c2c1CCC2	OX1R antag-1 40 | OX1R Ca confirm 34 | CHO Ca triplic inactive
Fc1ccc2c(c1)Sc1ccc(Cl)cc1CC2N1CCN(CCC2OCCO2)CC1 (configuration not stated)	none | OX1R Ca confirm inactive | CHO Ca triplic inactive
CCn1c2ccccc2c2cc(NC(=O)CSc3nnc(-c4cccc(OC)c4)n3N)ccc21	OX1R antag-1 47, OX1R antag-2 93 | OX1R Ca confirm 47 | CHO Ca triplic inactive | OX1R HTRF confirm 91 | CHO-K1 HTRF inactive
CCCCNc1ccc(C(F)(F)F)cc1S(=O)(=O)NCCc1ccc(F)cc1	TAAR1 antag 50 | OX1R Ca confirm inactive | CHO Ca triplic inactive
O=C(O/N=C1\CCS(=O)(=O)c2sccc21)c1c(F)cccc1F	OX1R antag-1 44 | OX1R Ca confirm inactive | CHO Ca triplic inactive
CC(C)CN(C(=O)COC(=O)CCN1C(=O)c2ccccc2C1=O)C1CCS(=O)(=O)C1 (configuration not stated)	none
Cc1cc(C(=O)COC(=O)c2ccc(O)cc2O)c(C)n1-c1ccccc1	none | OX1R Ca confirm inactive | CHO Ca triplic inactive
CC(C)OC(=O)CSc1nc2c(c(C3CC=CCC3)c1C#N)CCC2 (configuration not stated)	OX1R antag-1 54 | OX1R Ca confirm inactive | CHO Ca triplic inactive
CC1(C)OC(=O)C(=Cc2ccc[nH]2)C(=O)O1	none
COc1ccc(C(=O)COc2ccccc2C(=O)Nc2ccccc2)cc1	OX1R antag-1 42, OX1R antag-2 71 | OX1R Ca confirm 37 | CHO Ca triplic inactive | OX1R HTRF confirm 60 | CHO-K1 HTRF inactive
CCC(C)(C(=O)NC1CCCCC1)N(CC1CCCO1)C(=O)c1ccccn1 (configuration not stated)	none
O=C(N/N=C/c1ccccc1OCc1ccccc1)c1cccnc1	none
O=C(/C=C/c1ccc(S(=O)(=O)NCc2ccco2)cc1)NCc1cccc(Cl)c1	OX1R antag-1 54 | OX1R Ca confirm inactive | CHO Ca triplic inactive
CSCCC(NC(=O)c1ccc(Cl)cc1)C(=O)OCC(=O)Nc1ccc(C#N)cc1 (configuration not stated)	none
COc1ccc(C)cc1NC(=O)CSc1nnc(COc2ccccc2)n1Cc1ccco1	none | OX1R Ca confirm inactive | CHO Ca triplic inactive
COc1cc(C2C(C#N)=C(N)Oc3c2oc(CO)cc3=O)cc(OC)c1OC (configuration not stated)	none
O=C(O)c1ccccc1-c1ccccc1C(=O)Nc1ccccc1	none
CCN(CC)c1ccc2c(c1)OC(N)=C(C#N)C2c1cccnc1 (configuration not stated)	TAAR1 ag 64 | OX1R Ca confirm inactive | CHO Ca triplic inactive

Bioassay records: PubChem BioAssay, The Scripps Research Institute Molecular Screening Center
